The results in this text go back to ChEMBL document CHEMBL6120993, “Cardenolides in Asclepias syriaca Seeds: Exploring the Legacy of Tadeus Reichstein” (J Nat Prod, 2025).

Experiment [1] can be described thus: Inhibition of porcine sodium/potassium-ATPase incubated for 20 mins by Spectrophotometric analysis. Details: species or system Sus scrofa domesticus. In short, it runs like this: (§1)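 Enzyme was porcine cerebral cortex Na+/K+-ATPase or dissected Oncopeltus fasciatus neural tissue. Six-point 1/10 series (5 × 10⁻³ to 5 × 10⁻⁸ M, in 20% DMSO/H2O) was diluted 1:5 into Tris-buffered ATP, NaCl, KCl, MgCl2 and enzyme, then held 20 min at 37 °C with shaking. SDS stop; Taussky–Shorr phosphate read at 700 nm. KCl-free background contained 10 mM ouabain. Technical triplicates; ouabain reference; 4-parameter logistic mixed model gave IC50.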

Experiment [2] is described as follows: Inhibition of seed bug sodium/potassium-ATPase incubated for 20 mins by Spectrophotometric analysis. Details: species or system Oncopeltus fasciatus. A digest of the protocol:
as §1

Structures are written as SMILES.

Regarding `C[C@@H]1C[C@@]2(N=CCS2)[C@]2(O)O[C@@H]3C[C@@]4(C)[C@@H](C[C@@H]5O[C@]56[C@@H]4[C@H](O)C(=O)[C@]4(C)[C@@H](C5=CC(=O)OC5)CC[C@]64O)C[C@H]3O[C@@H]2O1`, the values for the IC50 in experiment [1] and in experiment [2] were 0.9 µM and 220 µM, respectively.

Consider `C[C@@H]1C[C@@H](O[C@@H]2O[C@H](CO)[C@@H](O)[C@H](O)[C@H]2O)[C@]2(O)O[C@@H]3C[C@@]4(C)[C@@H](C[C@@H]5O[C@]56[C@@H]4[C@H](O)C(=O)[C@]4(C)[C@@H](C5=CC(=O)OC5)CC[C@]64O)C[C@H]3O[C@@H]2O1`, for which the IC50 (usually the point on the concentration scale where inhibition reaches its midpoint) in experiment [1] was found to be 0.9 µM; in experiment [2], 640 µM.

As to `C[C@H]1O[C@@H](O[C@H]2CC[C@@]3(C)[C@H](C2)C[C@@H]2O[C@]24[C@@H]3C[C@@H](O)[C@]2(C)[C@@H](C3=CC(=O)OC3)CC[C@@]24O)[C@H](O)[C@H](O)[C@@H]1O[C@@H]1O[C@H](CO)[C@@H](O)[C@H](O)[C@H]1O`, the 50% inhibitory concentration (IC50) in experiment [1] was determined as 1.4 µM; in experiment [2] it was 1040 µM.

In the case of `C[C@H]1O[C@@H](O[C@H]2CC[C@@]3(C)[C@H](C2)C[C@@H]2O[C@]24[C@@H]3C[C@@H](O)[C@]2(C)[C@@H](C3=CC(=O)OC3)CC[C@@]24O)[C@H](O)[C@H](O)[C@@H]1O`, the IC50 worked out at 1.4 µM in experiment [1] and 1080 µM in experiment [2].

Consider `C[C@@H]1O[C@@H](O[C@H]2C[C@@H](O)[C@]3(CO)[C@H]4[C@H](O)C[C@]5(C)[C@@H](C6=CC(=O)OC6)CC[C@]5(O)[C@@H]4CC[C@]3(O)C2)[C@H](O)[C@H](O)[C@H]1O` [OUABAIN], for which the IC50 was 0.7 µM in experiment [1] and 2100 µM in experiment [2].

As for `C[C@H]1O[C@@H](O[C@H]2CC[C@@]3(C)[C@@H](CC[C@@H]4[C@@H]3C[C@@H](O)[C@]3(C)[C@@H](C5=CC(=O)OC5)CC[C@]43O)C2)[C@H](O)[C@H](O)[C@@H]1O[C@@H]1O[C@H](CO)[C@@H](O)[C@H](O)[C@H]1O`, the concentration for half-maximal inhibition (IC50) in experiment [1] came out at 1.1 µM; in experiment [2], 220 µM.

For the compound `C[C@H]1O[C@@H](O[C@H]2CC[C@@]3(C)[C@H](C2)C[C@@H]2O[C@]24[C@@H]3CC[C@]2(C)[C@@H](C3=CC(=O)OC3)CC[C@]42O)[C@H](O)[C@H](O)[C@@H]1O[C@@H]1O[C@H](CO)[C@@H](O)[C@H](O)[C@H]1O`, the results for the half-maximal inhibitory concentration (IC50) in experiment [1] and in experiment [2] were 1.1 µM and 830 µM, respectively.

On to `C[C@@H]1C[C@@H](O[C@@H]2O[C@H](CO)[C@@H](O)[C@H](O)[C@H]2O)[C@]2(O)O[C@@H]3C[C@@]4(C)[C@@H](C[C@@H]5O[C@]56[C@@H]4[C@H](O)[C@H](O)[C@]4(C)[C@@H](C5=CC(=O)OC5)CC[C@@]46O)C[C@H]3O[C@@H]2O1`, for which the IC50 in experiment [1] was determined as 2.2 µM; in experiment [2] it was 1960 µM.
